From ChEMBL document CHEMBL1141352, “Microbial transformation of cephalomannine by Luteibacter sp” (J Nat Prod, 2007) come the findings set out here.

Type in all cases: functional, cell-based
In one experiment the test system is HCT-8. Nature of the experiment: Cytotoxicity against human HCT8 cells by MTT assay. Summed up: (§1)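 Cells kept in RPMI 1640 with 10% FBS, penicillin 100 units/mL and streptomycin 100 μg/mL, at 37 °C in humidified 5% CO2. Seeded at 1200 cells/well; compounds added after 24 h and incubated 96 h. Tested at 10^-5 to 10^-9 M (five concentrations) from DMSO stocks, with 0.1% DMSO final, in triplicate wells. Viability by MTT formazan absorbance at 570 nm.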

Another experiment concerns Bel-7402. Nature of the experiment: Cytotoxicity against human Bel7402 cells by MTT assay. The procedure, abridged: as §1
For orientation: Tetrazolium dyes change colour on reduction, which living cells bring about.

The subject of the next experiment is BGC-823. Nature of the experiment: Cytotoxicity against human BGC823 cells by MTT assay. Summed up:
as §1

In another experiment the test system is A549. Nature of the experiment: Cytotoxicity against human A549 cells by MTT assay. The procedure, abridged: as §1
The next experiment deals with A2780. Nature of the experiment: Cytotoxicity against human A2780 cells by MTT assay. The procedure, abridged:
as §1

By IC50 is commonly meant the concentration that inhibits the measured activity by half. Low values mean inhibition by little substance, high ones a need for much substance. As to `CC(=O)O[C@H]1C(=O)[C@@]2(C)[C@H]([C@H](OC(=O)c3ccccc3)[C@]3(O)C[C@H](OC(=O)[C@H](O)[C@@H](NC(=O)c4ccccc4)c4ccccc4)C(C)=C1C3(C)C)[C@]1(OC(C)=O)CO[C@@H]1C[C@@H]2O` [PACLITAXEL], the IC50 in the experiment on HCT-8 worked out at 37 nM; with Bel-7402 it was 100 nM; in the experiment with BGC-823 it was 7 nM; in the experiment with A549, 19 nM; in the experiment with A2780, 6.3 nM.
The matching figures for `C/C=C(\C)C(=O)N[C@@H](c1ccccc1)[C@@H](O)C(=O)O[C@H]1C[C@@]2(O)[C@@H](OC(=O)c3ccccc3)[C@@H]3[C@]4(OC(C)=O)CO[C@@H]4C[C@H](O)[C@@]3(C)C(=O)[C@H](O)C(=C1C)C2(C)C`: 3290 nM, 2690 nM, 100 nM, greater than 10000 nM and 90 nM.
For `C/C=C(/C)C(=O)N[C@@H](c1ccccc1)[C@@H](O)C(=O)O[C@H]1C[C@@]2(O)[C@@H](OC(=O)c3ccccc3)[C@@H]3[C@]4(OC(C)=O)CO[C@@H]4C[C@@H](O)[C@@]3(C)C(=O)[C@H](O)C(=C1C)C2(C)C` the same measures were 2230 nM, 3530 nM, 790 nM, 3240 nM and 350 nM.
For `CC(=O)O[C@H]1C(=O)[C@]2(C)[C@@H](O[C@H]3OC[C@@H](O)[C@H](O)[C@H]3O)C[C@H]3OC[C@@]3(OC(C)=O)[C@H]2[C@H](OC(=O)c2ccccc2)[C@]2(O)C[C@H](O)C(C)=C1C2(C)C`, the IC50 with HCT-8, in the experiment with Bel-7402, in the experiment with BGC-823, in the experiment on A549 and with A2780 was greater than 10000 nM each time.
For `C/C=C(\C)C(=O)N[C@@H](c1ccccc1)[C@@H](O)C(=O)O[C@H]1C[C@@]2(O)[C@@H](OC(=O)c3ccccc3)[C@@H]3[C@]4(OC(C)=O)CO[C@@H]4C[C@H](O)[C@@]3(C)C(=O)[C@H](OC(C)=O)C(=C1C)C2(C)C` [CEPHALOMANNINE], the IC50 in the experiment on HCT-8 turned out to be 310 nM; in the experiment on Bel-7402, 920 nM; in the experiment on BGC-823 it was 100 nM; with A549, 100 nM; in the experiment on A2780, 100 nM.
As for `CC(=O)O[C@@]12CO[C@@H]1C[C@@H](O)[C@@]1(C)C(=O)C(=O)C3=C(C)[C@@H](O)C[C@@](O)([C@@H](OC(=O)c4ccccc4)[C@H]21)C3(C)C`, the IC50 was greater than 10000 nM with HCT-8; greater than 10000 nM in the experiment with Bel-7402; 1380 nM in the experiment with BGC-823; greater than 10000 nM with A549; 4890 nM in the experiment with A2780.
For `CCC(C)C(=O)N[C@@H](c1ccccc1)[C@@H](O)C(=O)O[C@H]1C[C@@]2(O)[C@@H](OC(=O)c3ccccc3)[C@@H]3[C@]4(OC(C)=O)CO[C@@H]4C[C@@H](O)[C@@]3(C)C(=O)[C@H](OC(C)=O)C(=C1C)C2(C)C` (stereo not given in full), the IC50 with HCT-8 turned out to be 1570 nM; with Bel-7402, 3300 nM; in the experiment on BGC-823, 530 nM; in the experiment with A549, 2240 nM; in the experiment with A2780 it was 650 nM.
The matching figures for `C/C=C(/C)C(=O)N[C@@H](c1ccccc1)[C@@H](O)C(=O)O[C@H]1C[C@@]2(O)[C@@H](OC(=O)c3ccccc3)[C@@H]3[C@]4(OC(C)=O)CO[C@@H]4C[C@@H](O)[C@@]3(C)C(=O)[C@H](OC(C)=O)C(=C1C)C2(C)C`: 230 nM, 690 nM, 90 nM, 90 nM and 70 nM.
